Laboratory results taken from ChEMBL document CHEMBL1141811, “Remangilones A-C, new cytotoxic triterpenes from Physena madagascariensis” (J Nat Prod, 1999).
Active and inactive are the calls of the source. The rule behind the calls is not given here.

What was measured:
MDA-MB-435 [1] = assay: Induction of apoptosis in human MDA-MB-435 cells assessed as change in nuclear morphology at 50 nM by fluorescence microscopy; format: functional, cell-based
How it was run: (§1)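 MDA-MB-435 cells plated in DFCI-1 medium at (3-5) × 10^4 cells/35-mm dish and attached 24 h (37 °C, 6.5% CO2). Treated 48 h, then attached cells were examined by fluorescence microscopy for nuclear shrinkage and chromatin condensation or fragmentation. 50 nM paclitaxel served as positive control.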

MDA-MB-231 [2] = assay: Cytotoxicity against human MDA-MB-231 cells assessed as change from polarized to spherical cellular morphology by SRB assay; format: functional, cell-based
MDA-MB-435 [3] = assay: Cytotoxicity against human MDA-MB-435 cells at 2.3 uM treated for 24 hrs and subsequently cultured in drug-free medium for 96 hrs by SRB assay; format: functional, cell-based
How it was run: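 MDA-MB-435 cells in DFCI-1 medium, seeded in triplicate at 4000/well and attached 24 h at 37 °C. Exposed to 2.3 μM compound for 24 h at 37 °C, then cultured in drug-free DFCI-1 medium for 96 h. Viability read by SRB staining with absorbance at 550 nm.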

MDA-MB-435 [4] = assay: Cytotoxicity against human MDA-MB-435 cells by SRB assay; format: functional, cell-based
How it was run: (§2)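 Cells washed in PBS, resuspended in DFCI-1 medium and seeded in triplicate at 4000/0.2 mL/well. After 24 h attachment (37 °C, 6.5% CO2), cells got 0.1–40.0 μM compound (DMSO below 0.2% final; DMSO controls) for 48 h. Cells were then PBS-washed and SRB-stained, and dye was redissolved in 10 mM Tris·HCl and read at 550 nm. IC50 taken as 50% reduction of relative cell number.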

MDA-MB-231 [5] = assay: Cytotoxicity against human MDA-MB-231 cells by SRB assay; format: functional, cell-based; how it was run: as §2
[6] = Cytotoxicity against human 70N cells by SRB assay; format: cell-based; how it was run: as §2
MDA-MB-435 [7] = assay: Induction of apoptosis in human MDA-MB-435 cells assessed as change in nuclear morphology at 2.3 uM by fluorescence microscopy; format: functional, cell-based; how it was run: as §1
MDA-MB-435 [8] = assay: Cytotoxicity against human MDA-MB-435 cells assessed as change from polarized to spherical cellular morphology by SRB assay; format: functional, cell-based

SMILES	Activity (MDA-MB-435 [1])	Activity (MDA-MB-231 [2])	Activity (MDA-MB-435 [3])	IC50 (MDA-MB-435 [4]) [µM]	IC50 (MDA-MB-231 [5]) [µM]	IC50 [6] [µM]	Activity (MDA-MB-435 [7])	Activity (MDA-MB-435 [8])
CC(=O)O[C@H]1C(=O)[C@@]2(C)[C@H]([C@H](OC(=O)c3ccccc3)[C@]3(O)C[C@H](OC(=O)[C@H](O)[C@@H](NC(=O)c4ccccc4)c4ccccc4)C(C)=C1C3(C)C)[C@]1(OC(C)=O)CO[C@@H]1C[C@@H]2O	Active							
CC1=C2CC[C@]3(C)[C@H](CC=C4[C@@H]5CC(C)(C)CC[C@@H]5C(=O)[C@H](O)[C@]43C)[C@@]2(C)C=C(O)C1=O [REMANGILONE A]		Active	Active	8.5	6.6	40.5	Active	Active
